Assay results of several laboratories.
Each line is one published result; the experiments were not run side by side.
Organism: Escherichia coli
Effect on: microbial growth

c1ccc(CSc2nc3ccc(-c4ccccc4)cc3cc2CNCc2ccc(CN3CCCC3)cc2)cc1  MIC (broth dilution): > 128 µg/mL
Cc1ccc2[nH]nc(-c3nnc(Nc4ccc(C(F)(F)F)cc4)s3)c2c1  MIC (ATCC25922): 43.3 µg/mL
Cc1onc(-c2ccccc2)c1C(=O)N[C@@H]1C(=O)N2[C@@H]1SC(C)(C)[C@@H]2C(=O)O  MIC (broth dilution; ATCC25922): < 0.5 µg/mL
O=C(O)c1cn(C2CC2)c2cc(N3CCNCC3)c(F)cc2c1=O  MIC (broth dilution; ATCC25922; 16 h): 0.1 µM
CCN(CC)c1ccc(C=NC(=S)c2ccccc2)c(O)c1  MIC (broth dilution; ATCC25922): > 256 µg/mL
[H]/N=C(/N)N[C@H]1[C@H](O)[C@@H](O)[C@H](O[C@@H]2O[C@@H](C)[C@](O)(C=O)[C@H]2O[C@@H]2O[C@@H](CO)[C@H](O)[C@@H](O)[C@@H]2NC)[C@@H](N/C(N)=N\[H])[C@@H]1O  MIC (broth dilution; ATCC25922): 2 µg/mL
COc1ccc(N2N=C(C(C)=O)SC2=C(C#N)C(=O)c2ccc(Nc3cnccn3)cc2)cc1  MIC (broth dilution; ATCC10536): 6.25 µg/mL
Brc1ccc2nc(SCc3ccccc3)c(CNCc3ccc(CN4CCCC4)cc3)cc2c1  MIC (broth dilution): > 128 µg/mL
COc1ccc2ccc(O)c(/C=N/[C@H]3CCCC[C@H]3/N=C/c3ccc(-c4ccccc4)cc3O)c2c1  MIC (broth dilution; clinical isolate): > 40 µM
Cc1ccc2[nH]nc(-c3nnc(Nc4ccc(Cl)cc4)s3)c2c1  MIC (ATCC25922): 81.7 µg/mL
c1ccc(CSc2nc3ccc(-c4ccccc4)cc3cc2CNCCC2CCN(C3CCCC3)CC2)cc1  MIC (broth dilution): 16 µg/mL
COc1ccc2ccc(O)c(/C=N/[C@H]3CCCC[C@H]3/N=C/c3ccc(OCCN4CCCCC4)cc3O)c2c1  MIC (broth dilution; clinical isolate): > 40 µM
C[C@@H](O)[C@H]1C(=O)N2C(C(=O)O)=C(S[C@@H]3CN[C@H](C(=O)N(C)C)C3)[C@H](C)[C@H]12  MIC (broth dilution; ATCC25922): < 0.5 µg/mL
CO[C@H]1/C=C/O[C@@]2(C)Oc3c(C)c(O)c4c(O)c(c(/C=N/N5CCN(C)CC5)c(O)c4c3C2=O)NC(=O)/C(C)=C\C=C\[C@H](C)[C@H](O)[C@@H](C)[C@@H](O)[C@@H](C)[C@H](OC(C)=O)[C@@H]1C  MIC (broth dilution): 8 µM
N#CC(C#N)=C1SC(C(=O)c2ccc(Nc3cnccn3)cc2)=NN1c1ccc([N+](=O)[O-])cc1  MIC (broth dilution; ATCC10536): 12.5 µg/mL
NC[C@H]1O[C@H](O[C@H]2[C@H](O)[C@@H](O[C@H]3O[C@H](CO)[C@@H](O)[C@H](N)[C@H]3O)[C@H](N)C[C@@H]2N)[C@H](N)C[C@@H]1O  MIC: ≤ 1 µg/mL
CCCCCCCCCCCC[N+](C)(C)Cc1ccccc1  MIC: 63 µM
COc1ccc2ccc(O)c(/C=N/[C@H]3CCCC[C@H]3/N=C/c3c(O)cccc3F)c2c1  MIC (broth dilution; clinical isolate): > 40 µM
CC(C)c1ccc(/C=C2\N=C(SCC(=O)O)N(c3ccccc3)C2=O)cc1  MIC (broth dilution; ATCC25 ATCC25922): 15 µg/mL
CO/N=C(\C(=O)N[C@@H]1C(=O)N2C(C(=O)O)=CCS[C@H]12)c1csc(N)n1  MIC (broth dilution; ATCC25922): 0.125 µg/mL
O=C(N[C@H](CO)[C@H](O)c1ccc([N+](=O)[O-])cc1)C(Cl)Cl  MIC (broth dilution; ATCC10536): 3.12 µg/mL
COc1cc(Cc2cnc(N)nc2N)cc(OC)c1OC  MIC (broth dilution; BW25113; 18 h): 0.25 µg/mL
Cc1ccc2[nH]nc(-c3nnc(Nc4ccc(Cl)c(Br)c4)s3)c2c1  MIC (ATCC25922): 247 µg/mL
O=C(N[C@H](CO)[C@H](O)c1ccc([N+](=O)[O-])cc1)C(Cl)Cl  MIC (broth dilution): 16 µg/mL
C[C@@H](O)[C@H]1C(=O)N2C(C(=O)O)=C(S[C@@H]3CN[C@H](C(=O)N(C)C)C3)[C@H](C)[C@H]12  MIC (ATCC25922; drug-resistant strain): 0.15 µg/mL
Brc1ccc2nc(SCc3ccccc3)c(CNCCC3CCN(C4CCCC4)CC3)cc2c1  MIC (broth dilution): 32 µg/mL
Cc1ccc2[nH]nc(-c3nnc(Nc4cc(Cl)cc(Br)c4)s3)c2c1  MIC (ATCC25922): 228 µg/mL
CNC(C)C1CCC(N)C(OC2C(N)CC(N)C(OC3OCC(C)(O)C(NC)C3O)C2O)O1 (stereo not shown)  MIC (broth dilution): 2 µg/mL
CC(C)(O/N=C(\C(=O)N[C@@H]1C(=O)N2C(C(=O)[O-])=C(C[n+]3ccccc3)CS[C@H]12)c1csc(N)n1)C(=O)O  MIC: 0.25 µg/mL
CC(=O)OCc1nn(C)c2nc(N)[nH]c(=O)c2c1=O  MIC (broth dilution; BW25113; 18 h): 25 µg/mL
C[C@@H](O)[C@H]1C(=O)N2C(C(=O)O)=C(SCCN=CN)C[C@H]12  MIC: ≤ 0.25 µg/mL
CCN(CC)c1ccc(C=NC(=O)c2ccc3ccccc3c2)c(O)c1  MIC (broth dilution; ATCC25922): > 256 µg/mL
CC[C@H]1OC(=O)[C@H](C)[C@@H](O[C@H]2C[C@@](C)(OC)[C@@H](O)[C@H](C)O2)[C@H](C)[C@@H](O[C@@H]2O[C@H](C)C[C@H](N(C)C)[C@H]2O)[C@](C)(O)C[C@@H](C)CN(C)[C@H](C)[C@@H](O)[C@]1(C)O  MIC (ATCC25922): < 98 µg/mL
CC(=O)C1=NN(c2ccccc2)C(=C(C#N)C(=O)c2ccc(Nc3cnccn3)cc2)S1  MIC (broth dilution; ATCC10536): 100 µg/mL
Cc1cc(O)cc(Nc2nnc(-c3n[nH]c4ccc(C)cc34)s2)c1  MIC (ATCC25922): 176 µg/mL
N=c1sc(C(=O)c2ccc(Nc3cnccn3)cc2)nn1-c1ccccc1  MIC (broth dilution; ATCC10536): 50 µg/mL
Cc1cc(Nc2nnc(-c3n[nH]c4ccc(C)cc34)s2)cc([N+](=O)[O-])c1  MIC (ATCC25922): 166 µg/mL
COc1cc2cc(CNCCC3CCN(C4CCCC4)CC3)c(SCc3ccccc3)nc2c(OC)c1OC  MIC (broth dilution): > 128 µg/mL
CC1(C)S[C@@H]2[C@H](NC(=O)[C@H](N)c3ccccc3)C(=O)N2[C@H]1C(=O)O  MIC (broth dilution; ATCC25922; 18 h, dark): 16 µM
CN1CCN(CCNCc2cc3cc(-c4ccccc4)ccc3nc2SCc2ccccc2)CC1  MIC (broth dilution): 16 µg/mL
CC1(C)S[C@@H]2[C@H](NC(=O)[C@H](N)c3ccccc3)C(=O)N2[C@H]1C(=O)O  MIC (broth dilution; ATCC25922; 12 h): 8 µg/mL
c1ccc(CSc2nc3ccccc3cc2CNCc2ccc(CN3CCCC3)cc2)cc1  MIC (broth dilution): > 128 µg/mL
C[C@@H](O)[C@H]1C(=O)N2C(C(=O)O)=C(S[C@@H]3CN[C@H](C(=O)N(C)C)C3)[C@H](C)[C@H]12  MIC: ≤ 0.25 µg/mL
